Measurements taken from ChEMBL document CHEMBL2157894, “Antileishmanial bis-arylimidamides: DB766 analogs modified in the linker region and bis-arylimidamide structure-activity relationships” (Bioorg Med Chem Lett, 2012).

What was measured:
[1] = Selectivity index, ratio of IC50 for mouse J774 cells to IC50 for Leishmania amazonensis; assay type: toxicity, cell-based; conditions: J774 cells versus Leishmania amazonensis, read-out: Ratio IC50
Procedure, shortened: (§1)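 SI calculated as IC50 against J774 macrophages divided by IC50 against intracellular Leishmania, each IC50 from mean of at least three determinations.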

Mus musculus [2] = test: Toxicity in BALB/c mouse assessed as hyperactivity at 30 mg/kg/day, ip measured from day 2 to 3; assay type: organism-based; design: route intraperitoneal; conditions: in vivo
Leishmania donovani [3] = test: Antileishmanial activity against amastigote form of Leishmania donovani LV82 expressing beta-lactamase infected in CD1 mouse macrophages after 72 hrs by nitrocefin-based spectrophotometric analysis; assay type: functional, organism-based; conditions: LV82, 72 h
Procedure, shortened: (§2)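 Intracellular amastigotes in macrophages; absorbance read-out with uninfected and infected control wells; IC50 from dose–response curves; mean ± SD of at least three determinations, each run in triplicate.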

Leishmania amazonensis = test: Antileishmanial activity against amastigote form of Leishmania amazonensis expressing beta-lactamase infected in CD1 mouse macrophages after 72 hrs by nitrocefin-based spectrophotometric analysis; assay type: functional, organism-based; procedure, shortened: as §2
J774 = test: Cytotoxicity against mouse J774 cells; assay type: cell-based
Procedure, shortened: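 J774 macrophages exposed to compounds; IC50 reported in nM as mean ± SD of at least three determinations.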

Mus musculus [4] = test: Toxicity in BALB/c mouse assessed as tremors at 30 mg/kg/day, ip measured from day 2 to 3; assay type: organism-based; design: route intraperitoneal; conditions: in vivo
[5] = Selectivity index, ratio of IC50 for mouse J774 cells to IC50 for Leishmania donovani; assay type: toxicity, cell-based; conditions: J774 cells versus Leishmania donovani, read-out: Ratio IC50; procedure, shortened: as §1
Leishmania donovani [6] = test: Antileishmanial activity against promastigote form of Leishmania donovani LV82 infected in BALB/c mouse assessed as reduction in liver parasitemia at 30 mg/kg/day, ip administered for 5 days starting 1 week post-infection measured after 2 weeks relative to untreated control; assay type: functional; design: scale not given: the % may be the effect or the level left; conditions: route intraperitoneal
Procedure, shortened: (§3)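 Female BALB/c mice infected with L. donovani; treated daily for five days starting one week post infection, test agent ip in water, miltefosine orally at 10 mg/kg/day; liver parasitemia counted microscopically two weeks post infection; % reduction versus infected untreated controls; groups of four, mean ± SD; P<0.05 versus untreated.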

Mus musculus [7] = test: Toxicity in BALB/c mouse assessed as adverse effects at 30 mg/kg/day, ip administered for 5 days; assay type: organism-based; design: route intraperitoneal; conditions: in vivo, 120 h
Mus musculus [8] = test: Gastrointestinal toxicity in BALB/c mouse assessed as black and swollen stomach at 30 mg/kg, ip measured within 24 hrs by necroscopic analysis; assay type: organism-based; design: dose 30 mg/kg, route intraperitoneal; conditions: in vivo
Mus musculus [9] = test: Gastrointestinal toxicity in BALB/c mouse assessed as black and swollen colon at 30 mg/kg, ip measured within 24 hrs by necroscopic analysis; assay type: organism-based; design: dose 30 mg/kg, route intraperitoneal; conditions: in vivo
Mus musculus [10] = test: Gastrointestinal toxicity in BALB/c mouse assessed as black and swollen intestine at 30 mg/kg, ip measured within 24 hrs by necroscopic analysis; assay type: organism-based; design: dose 30 mg/kg, route intraperitoneal; conditions: in vivo
Mus musculus [11] = test: Toxicity in BALB/c mouse assessed as mortality at 30 mg/kg, ip measured within 24 hrs; assay type: organism-based; design: dose 30 mg/kg, route intraperitoneal; conditions: in vivo
Leishmania donovani [12] = test: Antileishmanial activity against promastigote form of Leishmania donovani LV82 infected in BALB/c mouse assessed as reduction in liver parasitemia at 10 mg/kg/day, po administered for 5 days relative to untreated control; assay type: functional; design: scale not given: the % may be the effect or the level left; procedure, shortened: as §3

Q: For `CC(C)Oc1cc(NC(=N)c2ccccn2)ccc1-c1ccc(-c2ccc(NC(=N)c3ccccn3)cc2F)o1.CS(=O)(=O)O`, which selectivity ratio [1] is on record?
A: 142

Q: And the Activity (Mus musculus [2])?
A: Toxic

Q: What about the IC50 (Leishmania donovani [3]) of the same compound?
A: 150 nM

Q: What about the IC50 (Leishmania amazonensis) of the same compound?
A: 190 nM

Q: What about the IC50 (J774) of the same compound?
A: 27000 nM

Q: And the Activity (Mus musculus [4])?
A: Toxic

Q: What about the selectivity ratio [5] of the same compound?
A: 180

Q: For `C[C@@H]1[C@H](O)[C@@H](C)/C=C/C=C/C=C/C=C/C=C/C=C/C=C/[C@H](O[C@@H]2O[C@H](C)[C@@H](O)[C@H](N)[C@@H]2O)C[C@@H]2O[C@](O)(C[C@@H](O)C[C@@H](O)[C@H](O)CC[C@@H](O)C[C@@H](O)CC(=O)O[C@H]1C)C[C@H](O)[C@H]2C(=O)O` [AMPHOTERICIN B], which IC50 (Leishmania donovani [3]) is on record?
A: 45 nM

Q: For `CS(=O)(=O)O.Cc1cc(NC(=N)c2ccccn2)ccc1-c1ccc(-c2ccc(NC(=N)c3ccccn3)cc2OC(C)C)o1`, which selectivity ratio [1] is on record?
A: 265

Q: And the Activity (Mus musculus [2])?
A: Toxic

Q: And the IC50 (Leishmania donovani [3])?
A: 21 nM

Q: What about the IC50 (Leishmania amazonensis) of the same compound?
A: 49 nM

Q: What about the IC50 (J774) of the same compound?
A: 13000 nM

Q: What about the Activity (Mus musculus [4]) of the same compound?
A: Toxic

Q: What about the selectivity ratio [5] of the same compound?
A: 619

Q: Which Activity (Leishmania donovani [6]) does the source give for `CC(C)Oc1cc(-c2ccc(-c3ccc(NC(=N)c4ccccn4)c(OC(C)C)c3)o2)ccc1NC(=N)c1ccccn1.CS(=O)(=O)O` here?
A: 32%

Q: What about the Activity (Mus musculus [7]) of the same compound?
A: Non-toxic

Q: What about the IC50 (Leishmania donovani [3]) of the same compound?
A: 26 nM

Q: And the IC50 (Leishmania amazonensis)?
A: 290 nM

Q: What about the IC50 (J774) of the same compound?
A: 10000 nM

Q: And the selectivity ratio [5]?
A: 385

Q: What does the source list for `CC(C)Oc1cc(NC(=N)c2ccccn2)ccc1-c1ccc(-c2ccc(NC(=N)c3ccccn3)cc2)o1.CS(=O)(=O)O`?
A: selectivity ratio [1]: 115; Activity (Mus musculus [8]): Toxic; Activity (Mus musculus [9]): Toxic; IC50 (Leishmania donovani [3]): 5.3 nM; IC50 (Leishmania amazonensis): 93 nM; Activity (Mus musculus [10]): Toxic; IC50 (J774): 11000 nM; selectivity ratio [5]: 2080; Activity (Mus musculus [11]): Toxic

Q: Which Activity (Leishmania donovani [12]) does the source give for `CCCCCCCCCCCCCCCCOP(=O)([O-])OCC[N+](C)(C)C` [MILTEFOSINE] here?
A: 96%

Q: Which IC50 (J774) does the source give for `COc1cc([C@@H]2c3cc4c(cc3[C@H](O)[C@H]3COC(=O)[C@H]23)OCO4)cc(OC)c1OC` [PODOFILOX] here?
A: 18 nM

Q: Which selectivity ratio [1] does the source give for `COc1cc(NC(=N)c2ccccn2)ccc1-c1ccc(-c2ccc(NC(=N)c3ccccn3)cc2OC(C)C)o1.CS(=O)(=O)O` here?
A: 127

Q: What about the Activity (Mus musculus [2]) of the same compound?
A: Toxic

Q: What about the IC50 (Leishmania donovani [3]) of the same compound?
A: 7 nM

Q: And the IC50 (Leishmania amazonensis)?
A: 110 nM

Q: And the IC50 (J774)?
A: 14000 nM

Q: What about the Activity (Mus musculus [4]) of the same compound?
A: Toxic

Q: And the selectivity ratio [5]?
A: 2000
